Assay outcomes as filed in PubChem.
Hits are enriched below; roughly 5.5% of the tested compounds scored in any of these assays.
KCC2 mod: modulates chloride dependent transport by human KCC2; Q9H2X9; KCC2 cells, thallium flux FluoZin-2 fluorescence; B-score of Tl+ flux slope (higher = more flux/activation; lower = inhibition) at 10 µM; 2.2% of 190,000 active; AID 1456;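 active means thallium flux slope and its plate-corrected score both differing from the plate sample mean at a set confidence after two filtering rounds, in either direction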;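 further: slope of fluorescence scaled to starting intensity during 10 to 20 s after thallium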
STAT3 act: increases IL-6 driven STAT3 reporter signal. U3A cells, IL-6 STAT3-luciferase reporter, luminescence; 100% = signal with IL-6 EC80 alone. activation (% of control), % at 5.6 µM. 0.91% of 190,000 active;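 active means activation above the screen-wide mean of compound activation plus 3 SD, cut at about 130% in these data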;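 further: 0% = background luminescence of wells with medium and substrate only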
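System – human U3A cells carrying STAT3-luciferase construct · Probe or stimulus – Interleukin-6, 33 ng/mL · Schedule – compound 1 h, then IL-6 6 h at 37 °C · Signal – luminescence from STAT3-driven luciferase reporter · Evaluation – percent of IL-6-only median luminescence · Benchmarks – IL-6-only high control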
HSV augment: HSV replication enhancement; 0.005% of 220,000 active; maximum fold increase; HSV replication augmentation in cells, fold increase; in the data active means maximum fold increase above about 1.5; tested in PC3 cells
STAT3 inh: reduces IL-6 driven STAT3 reporter signal; U3A cells, IL-6 STAT3-luciferase reporter, luminescence; host cell line lacks STAT1; inhibition, % at 5.5 µM; 0.89% of 190,000 active;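 active means inhibition above the mean inhibition across all screened compounds plus 3 SD, cut at about 44% in these data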;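 further: 0% = DMSO only wells and 100% = 100 µM nifuroxazide control wells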
STAT1 blocker: inhibitors of IFN-gamma induced STAT1 signaling | inhibition, % at 5.5 µM | NIH 3T3 STAT1-luciferase reporter, luminescence | 0.35% of 200,000 active | AID 920;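 active means inhibition above a set limit, the mean inhibition across all tested compounds plus 3 SD, cut at about 34% in these data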;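 further: 0% = IFN-gamma with DMSO and 100% = IFN-gamma with 300 µM nifuroxazide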
STAT1 act: activators of IFN-gamma induced STAT1 signaling | NIH 3T3 STAT1-luciferase reporter, luminescence; 100% = IFN-gamma alone, no compound | activation (% of control), % at 5.5 µM | 2.6% of 200,000 active | AID 932;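 active means activation above the screen-wide mean activation plus 3 SD, cut at about 130% in these data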;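 further: raw ratio to IFN-gamma control signal so 100% means no change and 0% no light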
An asterisk follows results filed as active.

Screening CN1c2ccccc2C(=O)NC1c1ccc(Cl)cc1 (stereo unspecified) returned KCC2 mod 0.52, STAT3 act 93, HSV augment inactive, STAT3 inh 15, STAT1 blocker 6 and STAT1 act 93.
`CCOc1ccc2nc(NC(=O)COC)sc2c1` gave KCC2 mod 0.33, STAT3 act 89, HSV augment inactive, STAT3 inh 19, STAT1 blocker -43 and STAT1 act 138*.
For C/C(=N\NC(=S)Nc1ccc(F)cc1)c1ccc2c(c1)OCCO2 the results were KCC2 mod 48*, STAT3 act 113, HSV augment inactive, STAT3 inh -12, STAT1 blocker -19 and STAT1 act 117.
Screening C[N+](C)(CC#Cc1ccccc1)CC(=O)c1ccc(Cl)cc1 returned KCC2 mod -0.65, STAT3 act 100, HSV augment inactive, STAT3 inh 3, STAT1 blocker -8 and STAT1 act 107.
`Cc1cc(=S)[nH]c2c(C)cccc12` gave KCC2 mod 31*, STAT3 act 99, HSV augment inactive, STAT3 inh 6, STAT1 blocker 7 and STAT1 act 94.
OC1CCCCC1Sc1nc2ccccc2s1 (stereo unspecified) was read as KCC2 mod -0.2, STAT3 act 105, STAT3 inh -2, STAT1 blocker -33 and STAT1 act 130*.
`CN1C(=O)c2cccc(NC(=O)Cc3ccccc3)c2C1=O` gave KCC2 mod -1.7, STAT3 act 90, HSV augment inactive, STAT3 inh 20, STAT1 blocker 2 and STAT1 act 98.
`Cn1cc(C(CC(=O)O)C(=O)O)c2ccccc21` (stereo unspecified) gave STAT3 act 126, HSV augment inactive, STAT3 inh -22, STAT1 blocker 12 and STAT1 act 89.
For CC(=O)Nc1cccc(-c2nc3ccc(NC(C)=O)cc3s2)c1 the results were KCC2 mod -0.0029, STAT3 act 91, HSV augment inactive, STAT3 inh 12, STAT1 blocker -42 and STAT1 act 140*.
COc1cc(SC)ccc1C(=O)Nc1ccon1 was read as KCC2 mod 0.29, STAT3 act 89, HSV augment inactive, STAT3 inh 18, STAT1 blocker -22 and STAT1 act 120.
O=C(Cn1c(=O)n(-c2ccc(F)cc2)c(=O)c2sccc21)N1CCCC1 was read as STAT3 act 94, HSV augment inactive, STAT3 inh 12, STAT1 blocker -4 and STAT1 act 104.
For CC(=O)Nc1ccc(Nc2ncnc3c2cnn3-c2cccc(C)c2)cc1 the results were KCC2 mod 0.74, STAT3 act 97, HSV augment inactive, STAT3 inh 6, STAT1 blocker -48 and STAT1 act 144*.
Screening Cc1ccc2c(c1)NC(c1cccs1)C1=C(CC(C)(C)CC1=O)N2 (stereo unspecified) returned KCC2 mod 0.41, STAT3 act 102, HSV augment inactive, STAT3 inh 2, STAT1 blocker 4 and STAT1 act 95.
Screening COc1nccnc1NS(=O)(=O)c1ccc(N/C=C2\CCCCC2=O)cc1 returned KCC2 mod -0.021, STAT3 act 104, HSV augment inactive, STAT3 inh 3, STAT1 blocker -6 and STAT1 act 104.
CC(C)CCn1cnc2c(cnn2-c2ccc(F)cc2)c1=O was read as STAT3 act 99, HSV augment inactive, STAT3 inh 2, STAT1 blocker -33 and STAT1 act 130*.
For O=C(CSCc1cccc(F)c1)NCc1ccccc1 the results were KCC2 mod -0.17, STAT3 act 101, HSV augment inactive, STAT3 inh 6, STAT1 blocker -36 and STAT1 act 133*.
Cc1ccccc1OCC(=O)N1CCCc2ccccc21 was read as KCC2 mod -0.5, STAT3 act 92, HSV augment inactive, STAT3 inh 10, STAT1 blocker -2 and STAT1 act 101.
O=C(O)c1cccc(NC(=O)c2ccc(Cl)c(S(=O)(=O)N3CCCCCC3)c2)c1 was read as KCC2 mod -1.3, STAT3 act 57, HSV augment inactive, STAT3 inh 53*, STAT1 blocker 39* and STAT1 act 63.
`Cn1c(-c2c(N)n(CCc3ccccc3)c3nc4ccccc4nc23)nc2ccccc21` gave KCC2 mod 0.14, STAT3 act 126, HSV augment inactive, STAT3 inh -35, STAT1 blocker 8 and STAT1 act 93.
Screening CCCOC(=S)NC(=O)c1sc2ccccc2c1Cl returned KCC2 mod 60*, STAT3 act 99, HSV augment inactive, STAT3 inh 1, STAT1 blocker -2 and STAT1 act 102.
Screening CCOC(=O)C1CCCN(C(=O)c2cnn3c(C(F)(F)F)cc(-c4ccccc4)nc23)C1 (stereo unspecified) returned KCC2 mod -0.23, STAT3 act 94, HSV augment inactive, STAT3 inh 9, STAT1 blocker 5 and STAT1 act 95.
`Nc1nc(CSC(=S)N2CCOCC2)nc(Nc2ccc(F)cc2)n1` gave KCC2 mod 0.68, STAT3 act 108, HSV augment inactive, STAT3 inh -9, STAT1 blocker -2 and STAT1 act 102.
Screening O=C(NCc1ccco1)c1cc(-c2cccs2)on1 returned KCC2 mod 0.16, STAT3 act 106, HSV augment inactive, STAT3 inh -4, STAT1 blocker -32 and STAT1 act 130*.
Screening Cc1ccc(C(=O)N2CCc3ccccc32)cc1 returned KCC2 mod -0.99, STAT3 act 131, HSV augment inactive, STAT3 inh -33, STAT1 blocker -20 and STAT1 act 115.
For CCOC(=O)c1ccc2c(c1)nc(-c1ccc(F)cc1)c1nccn12 the results were KCC2 mod 0.42, STAT3 act 101, HSV augment inactive, STAT3 inh 2, STAT1 blocker 6 and STAT1 act 95.
Screening CCOC(=O)C(Cc1ccc(Cl)cc1Cl)c1ccno1 (stereo unspecified) returned KCC2 mod 1, STAT3 act 103, HSV augment inactive, STAT3 inh 7, STAT1 blocker 8 and STAT1 act 91.
`Cc1ccsc1/C=N/Nc1ncnc2nc[nH]c12` gave KCC2 mod -0.48, STAT3 act 91, HSV augment inactive, STAT3 inh 12, STAT1 blocker -43 and STAT1 act 138*.
For O=C(N/N=C/c1ccc(OCc2ccccc2)cc1)c1cccs1 the results were KCC2 mod 0.33, STAT3 act 110, HSV augment inactive, STAT3 inh -9, STAT1 blocker -45 and STAT1 act 140*.
Screening O=C(NCc1ccccn1)C(=O)Nc1nc(-c2ccccc2)cs1 returned KCC2 mod 3.5 and HSV augment inactive.
O=C(Nc1cccc([N+](=O)[O-])c1)c1[nH]ncc1Cl was read as KCC2 mod 0.027, STAT3 act 89, HSV augment inactive, STAT3 inh 16, STAT1 blocker -38 and STAT1 act 134*.
Cc1ccc(NN2C(=O)C=C(c3ccc(Cl)cc3)C2=O)cc1 was read as STAT3 act 107, HSV augment inactive, STAT3 inh -1, STAT1 blocker 0 and STAT1 act 100.
